In the library only some 1.3% were active in any assay of this set; here they are far more common.
RTF Ca sens inh = cardiac RTF calcium desensitization; 340,000 compounds, 0.12% hits; IANBD-labeled cardiac RTF, Ca2+ fluorescence; inhibition, % at 7.15 µM;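 active means inhibition above the mean inhibition of all tested compounds plus 3 SD, cut at about 17% in these data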;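 further: assay run at fixed EC70 calcium of 1.6 mM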
RTF Ca sens act = cardiac RTF calcium sensitization | P19429+P45379 | IANBD-labeled TnC RTF fluorescence at EC20 calcium; 0% EC20 calcium, 100% full calcium | activation, % at 7.2 µM | 340,000 compounds, 0.24% hits | AID 493008;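 active means activation above the mean over all tested compounds plus 3 SD, cut at about 30% in these data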;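 further: rise in fluorescence read as greater calcium sensitivity of cardiac thin filaments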
CAL PDZ FP-1 = inhibitors of human CAL PDZ peptide binding. inhibition, % at 20 µM. 330,000 compounds, 0.02% hits. Q9HD26. purified CAL PDZ, TMR-peptide fluorescence polarization, 1 h;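 active means highest replicate inhibition of at least 40%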;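 further: plate controls were DMSO neutral control wells for no effect and unlabeled competitor peptide control wells for full effect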
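Read-out basis: mP drop reported as inhibition | Assay system: Tagged CAL PDZ protein CerCALP, purified | Benchmarks: Unlabelled peptide for full inhibition, DMSO wells as neutral | Schedule: 1 h incubation at room temperature before polarization reading | Buffer or medium: Sodium phosphate/NaCl buffer pH 7.4 with TCEP, IgG, Thesit | Doses: Single point, 20 µM | Measured by: Fluorescence polarization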
Keap1-Nrf2 PPI = disrupts human Keap1 binding to Nrf2 peptide. Q14145. Keap1 Kelch-Nrf2 peptide fluorescence polarization, 1536-well. inhibition, % at 9.4 µM. 340,000 compounds, 0.15% hits. AID 504523; in the data active means inhibition above about 12%;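 further: human Keap1 Kelch domain with fluorescein labeled Nrf2 9mer peptide probe; 0% = neutral control wells and 100% = peptide positive control; higher means more block of Keap1 binding to Nrf2 peptide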
Target sequence (Q14145 whole entry, looked up, the tested form may be a part): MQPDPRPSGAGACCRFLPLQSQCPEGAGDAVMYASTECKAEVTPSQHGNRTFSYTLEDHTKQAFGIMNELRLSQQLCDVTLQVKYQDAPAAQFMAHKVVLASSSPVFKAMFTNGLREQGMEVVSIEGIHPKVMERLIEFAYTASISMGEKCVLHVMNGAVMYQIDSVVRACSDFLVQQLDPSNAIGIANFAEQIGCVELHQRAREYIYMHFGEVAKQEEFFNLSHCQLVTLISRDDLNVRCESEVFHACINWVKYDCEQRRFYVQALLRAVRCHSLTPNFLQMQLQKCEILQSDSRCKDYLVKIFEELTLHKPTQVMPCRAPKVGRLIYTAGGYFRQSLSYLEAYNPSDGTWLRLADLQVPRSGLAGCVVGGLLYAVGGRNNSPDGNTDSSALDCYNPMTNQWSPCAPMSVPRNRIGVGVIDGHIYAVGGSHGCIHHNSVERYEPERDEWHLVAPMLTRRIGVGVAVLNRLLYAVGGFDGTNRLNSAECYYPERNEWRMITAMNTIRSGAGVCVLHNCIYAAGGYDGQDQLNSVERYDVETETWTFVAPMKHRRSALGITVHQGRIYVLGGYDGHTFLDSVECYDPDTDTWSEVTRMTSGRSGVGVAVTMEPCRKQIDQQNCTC
CAL PDZ FP-2 = CAL PDZ (human) peptide binding inhibition | Q9HD26 | purified CAL PDZ, TMR-peptide fluorescence polarization, 1 h | inhibition, % at 24.9 µM | 300,000 compounds, 0.92% hits;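 active means mean inhibition of at least 30% with at least half of replicates also reaching 30%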;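 further: 0% = DMSO neutral control and 100% = excess unlabeled competitor peptide PRC23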
C-LANA FP = KSHV C-LANA DNA binding inhibition; inhibition, % at 9 µM; MBP-C-LANA/FAM-LBS DNA binding, fluorescence polarization; 340,000 compounds, 0.078% hits;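 active means highest replicate inhibition at or above 60% at 9 µM, even if other replicates fall short; inactive means all replicates below 60% inhibition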;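 further: 0% = neutral control wells and 100% = 4 µM acridine orange control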
Active calls of the source: *; i = inactive; / = no result given; + = active, no number.

SMILES | RTF Ca sens inh | RTF Ca sens act | CAL PDZ FP-1 | Keap1-Nrf2 PPI | CAL PDZ FP-2 | C-LANA FP
N#Cc1cc2c(nc1SCc1ccccc1)CCC2 | -7 | -6 | 0 | -3 | / | 1
COc1cc(OC)c(OC)cc1/C=C1\Oc2cc(OCC(=O)N3Cc4ccccc4C[C@H]3C(=O)O)ccc2C1=O | -66 | 32* | 1 | -88 | -1 | -31
CC(C)CNc1nc(S(=O)(=O)c2ccccc2)c(Cl)s1 | 1 | 2 | -2 | -3 | -4 | 2
Cc1cc2c3c([nH]c2cc1S(=O)(=O)NCc1ccc(CN2CCCCCC2)o1)CC(C)(C)CC3=O | -8 | -1 | -2 | 0 | 46* | 1
N=c1sccn1CC(=O)Nc1cc(Cl)ccc1Oc1ccccc1 | -13 | -1 | -3 | -2 | 0 | -1
CCOc1ccc(NC(=O)CCNC(=O)c2ccco2)cc1 | 0 | -4 | 1 | 0 | 57* | -1
O=S(=O)(c1ccc(Oc2ccc(F)c(Cl)c2)nc1)N1CCOCC1 | 5 | -2 | -1 | 1 | 7 | -1
COc1ccc(S(=O)(=O)Nc2cccc3c2O[C@H](CN(C)CC2CCCCC2)[C@@H](C)CN([C@H](C)CO)C3=O)cc1 | 5 | -2 | 0 | 0 | -1 | 0
O=C(CCCCn1c(=O)[nH]c2ccccc2c1=O)NCCc1c[nH]c2ccccc12 | -9 | 0 | 0 | -3 | / | 0
O=C(O)c1cccc(N/N=C/c2ccc(OC(F)(F)F)cc2)c1 | 1 | -2 | 0 | 3 | -1 | 1
COc1ccc(OCC(=O)Nc2ccccc2C(=O)N2CCOCC2)cc1 | -3 | 8 | 19 | -3 | 51* | -1
CCCCc1c(O)nc(SCC(=O)NC(C)(C)C)n(-c2ccccc2C)c1=O | -1 | 0 | -1 | -2 | 4 | -1
O=C(COC(=O)C1CC1)NCCc1ccccc1 | -6 | -5 | -2 | 2 | -2 | 0
CC1(c2ccccc2)NC(=O)N(CC(=O)Nc2ccccc2C(=O)N2CCCCC2)C1=O (centres undefined) | 5 | 1 | -1 | -1 | 1 | -1
COc1cc(/C=C/C(=O)OCC(=O)NC(=O)NC(C)C)ccc1OCC#N | -7 | -2 | 1 | 2 | -4 | 0
COc1ccc(-n2cc([N+](=O)[O-])c(=O)c3ccc(Cl)cc32)cc1 | 4 | -1 | -1 | 1 | / | 0
Cc1ccc2c(Cl)c(C(=O)NCC(c3ccco3)N3CCCC3)sc2c1 (centres undefined) | 0 | 3 | -2 | -2 | 75* | 1
Cc1cc(NC(=O)c2ccc(C#N)cc2)n(-c2ccccn2)n1 | -10 | 6 | 0 | 2 | 78* | 2
Cc1ccc(OCC(=O)O)c(-n2nc3ccccc3n2)c1 | 4 | -1 | 0 | -1 | -4 | 0
CCC/C=N/NC(=O)c1ccc(F)cc1 | -11 | -6 | 0 | -2 | 1 | 3
NC(=O)CC(NC(=O)Cc1cccc2ccccc12)c1ccc(NCc2ccccn2)c([N+](=O)[O-])c1 (centres undefined) | -8 | 6 | 0 | -5 | 32* | -3
O=C(CCN1CCOCC1)Nc1cc(C(=O)Nc2ccccc2F)ccc1N1CC2CC(C1)c1cccc(=O)n1C2 (centres undefined) | -7 | 6 | -1 | -8 | 69* | -1
CCc1nn(CC(=O)N(C)C2CCCCC2)c(=O)c2cc3cc(C)ccc3n12 | 2 | 7 | 0 | -2 | 104* | 0
COc1ccccc1C(=O)NCCC(=O)NCC1CCCCC1 | -2 | -1 | 5 | -4 | 79* | 4
COc1ccc(CCNC(=O)C2CC(=O)N(C3CCCCC3)C2)cc1OC (centres undefined) | -7 | 3 | 0 | -5 | -2 | -1
SMILES | RTF Ca sens inh | RTF Ca sens act | CAL PDZ FP-1 | Keap1-Nrf2 PPI | CAL PDZ FP-2 | C-LANA FP
COc1ccc(C(=O)N/N=C(\C)c2ccc3c(c2)C2C=CCC2C(c2ccccc2)N3)cc1 (centres undefined) | 2 | 1 | -1 | -6 | / | -1
CCOC(=O)NC(=O)COC(=O)CCCSc1nc2ccccc2s1 | -6 | -11 | 71* | 1 | -1 | -2
CN1C(=O)c2cccc(NCCCN3C(=O)c4ccccc4C3=O)c2C1=O | -11 | 8 | -2 | -16 | -5 | -8
Cc1noc(C(C)C)c1C(=O)Nc1ccc(-c2nnc3n2CCCCC3)cc1 | -7 | -4 | -1 | 2 | -3 | 1
O=C(N/N=C/c1cc([N+](=O)[O-])ccc1O)C1CC1 | 7 | 5 | 18 | -1 | 79* | 2
CCOC(=O)C(=CNc1cc(C)nn1-c1ccccc1)C(=O)OCC | 0 | -3 | -4 | 1 | -3 | 1
CCCn1nnnc1SCC(=O)N1CCCC1 | -14 | -4 | -1 | -4 | 43* | 1
OCCn1c(SC2CCCCC2)nc2ccccc21 | -2 | 2 | 0 | 1 | 47* | 0
Cc1nc(N2CCN(C(=O)c3cnccn3)CC2)c2c3c(sc2n1)CC(C(C)(C)C)CC3 (centres undefined) | 0 | -7 | -2 | -3 | -5 | -1
O=C(Cn1ncc(N2CCOCC2)c(Cl)c1=O)c1ccc(Cl)cc1 | 3 | 3 | 0 | 2 | 34* | 0
COc1ccc2sc(-c3ccccc3OC)c(C#CCCO)c2c1 | -18 | 2 | -5 | -2 | 1 | -3
O=C(O)c1ccccc1NS(=O)(=O)c1cccc(C(F)(F)F)c1 | 1 | -4 | -4 | 7 | / | 1
O=C(COc1ncnc2sccc12)Nc1ccc2c(c1)OCCO2 | 4 | -6 | -1 | -4 | 44* | -1
Cc1sc2ncnc(N3CCC(C(=O)N4CC(C)SC4=Nc4ccc(Cl)cc4)CC3)c2c1C (centres undefined) | -15 | 2 | 0 | 0 | -5 | 1
COc1ccc(S(=O)(=O)N2CCN(CC(=O)Nc3c(C)n[nH]c3C)CC2)cc1OC | -13 | 8 | -1 | -1 | 4 | -3
O=C1Nc2ccc(Br)cc2C12OCCO2 | 2 | 2 | 0 | 0 | -4 | -1
CC(C)(C)S(=O)(=O)c1cnc2c(-c3ccsc3)cnn2c1N | 0 | -5 | 0 | -6 | 48* | 3
Cc1ccccc1NC(=O)CCCCC(=O)Nc1ccccc1C | 1 | -1 | -1 | 3 | 7 | -4
CCN1CCN(CCCNC(=O)CNC(=O)c2nn(-c3ccc(OC)cc3OC)c(=O)c3ccccc23)CC1 | -9 | 0 | -3 | 0 | -7 | 1
COc1ccc(C(=O)NCC(c2cccs2)N2CCc3ccccc32)cc1OC (centres undefined) | 10 | -9 | -1 | 3 | -1 | -1
Cc1cc(C)nc(NC(=O)Cc2ccc(Cl)cc2)c1 | -8 | -2 | -2 | -2 | 33* | 0
O=C(/C=C/c1ccccc1Cl)N(Cc1ccc(Cl)cc1)C1CCS(=O)(=O)C1 (centres undefined) | 7 | -2 | -1 | -2 | 71* | 0

Screening data deposited in PubChem BioAssay by several laboratories.
